Laboratory results reported in ChEMBL document CHEMBL5236609, “Optimization of 1,2,4-Triazole-3-thiones toward Broad-Spectrum Metallo-β-lactamase Inhibitors Showing Potent Synergistic Activity on VIM- and NDM-1-Producing Clinical Isolates” (J Med Chem, 2022).
Activity calls are given as the source filed them. The calls are words filed in the database; no cut-off is given here.

Legend:
Bacteria [1] = assay: Inhibition of bacterial VIM-2 (unknown origin) assessed as Zn(II) content in protein at >5 uM by overnight equilibrium dialysis
Procedure, shortened: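 VIM-2 or NDM-1 (3 μM final) in 50 mM HEPES pH 7.5 mixed with compound at 0–48 μM. Incubated 1 h on ice, then dialysed overnight at 4 °C against 50 mM HEPES pH 7.5. Zn(II) content measured by atomic absorption at 213.86 nm against a zinc standard curve. Each point averages three samples.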

Klebsiella pneumoniae [2] = assay: Antimicrobial activity against blaVIM-4-producing multidrug-resistant Klebsiella pneumoniae VA-416/02 clinical isolate assessed as meropenem MIC using cation-adjusted Mueller-Hinton broth at 4 ug/ml by broth microdilution method (reference value: […] ug/ml); assay type: functional; settings: dose 4 µg/ml
Procedure, shortened: (§1)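 Checkerboard broth microdilution in cation-supplemented Mueller–Hinton broth, inoculum 5×10^4 CFU/well, per CLSI. […] The average fractional inhibitory concentration index was computed from the checkerboard.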

Klebsiella pneumoniae [3] = assay: Antimicrobial activity against blaVIM-4-producing multidrug-resistant Klebsiella pneumoniae VA-416/02 clinical isolate assessed as meropenem MIC using cation-adjusted Mueller-Hinton broth at 2 ug/ml by broth microdilution method (reference value: […] ug/ml); assay type: functional; settings: dose 2 µg/ml; procedure, shortened: as §1
Klebsiella pneumoniae [4] = assay: Antimicrobial activity against blaVIM-1-producing multidrug-resistant Klebsiella pneumoniae 7023 clinical isolate assessed as meropenem MIC using cation-adjusted Mueller-Hinton broth at 32 ug/ml by broth microdilution method (reference value: […] ug/ml); assay type: functional; settings: dose 32 µg/ml; procedure, shortened: as §1
Bacteria [5] = assay: Inhibition of bacterial Metallo-beta-lactamase VIM-1 (unknown origin) at 100 uM relative to control
Procedure, shortened: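 Reporter-substrate assay with purified MBL (1–70 nM final) in 50 mM HEPES pH 7.5 at 30 °C. […] Inhibitor 0.5–1000 μM final. Ki derived from the v0/vi vs [I] slope assuming competitive inhibition, or from a Dixon plot. Ki given when inhibition >70%, otherwise % inhibition at 100 μM. Triplicate.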

Escherichia coli [6] = assay: Antimicrobial activity against blaNDM-1-producing multidrug-resistant Escherichia coli SI-004 clinical isolate assessed as meropenem MIC using cation-adjusted Mueller-Hinton broth at 16 ug/ml by broth microdilution method (reference value: 64 ug/ml); assay type: functional; settings: dose 16 µg/ml; procedure, shortened: as §1
Escherichia coli [7] = assay: Antimicrobial activity against blaNDM-1-producing multidrug-resistant Escherichia coli SI-004 clinical isolate assessed as meropenem MIC using cation-adjusted Mueller-Hinton broth at 4 ug/ml by broth microdilution method (reference value: 64 ug/ml); assay type: functional; settings: dose 4 µg/ml; procedure, shortened: as §1
Escherichia coli [8] = assay: Antimicrobial activity against blaNDM-1-producing multidrug-resistant Escherichia coli SI-004 clinical isolate assessed as meropenem MIC using cation-adjusted Mueller-Hinton broth at 0.5 ug/ml by broth microdilution method (reference value: 64 ug/ml); assay type: functional; settings: dose 0.5 µg/ml; procedure, shortened: as §1
Klebsiella pneumoniae [9] = assay: Antimicrobial activity against blaVIM-1-producing multidrug-resistant Klebsiella pneumoniae 7023 clinical isolate assessed as meropenem MIC using cation-adjusted Mueller-Hinton broth at 8 ug/ml by broth microdilution method (reference value: […] ug/ml); assay type: functional; settings: dose 8 µg/ml; procedure, shortened: as §1
Bacteria [10] = assay: Binding affinity to bacterial VIM-2 (unknown origin) assessed as change in entropy by isothermal calorimetric assay
Procedure, shortened: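 ITC at 25 °C. VIM-2 at 19 μM in 10 mM HEPES-NaOH, 0.15 M NaCl, pH 7.5 with DMSO matched to 1%, titrated with compound at 200 μM: one 0.5 μL injection, then 19 × 2 μL at 150 s intervals. Buffer dilution heats subtracted. Nonlinear fit gives n, Ka and ΔH°; values regarded as apparent.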

SMILES	inhibition (Bacteria [1])	MIC (Klebsiella pneumoniae [2])	MIC (Klebsiella pneumoniae [3])	MIC (Klebsiella pneumoniae [4])	inhibition (Bacteria [5])	MIC (Escherichia coli [6])	MIC (Escherichia coli [7])	MIC (Escherichia coli [8])	MIC (Klebsiella pneumoniae [9])	TdeltaS (Bacteria [10])
O=C(O)[C@H](CCCn1c(-c2ccccc2)n[nH]c1=S)N(Cc1ccccn1)Cc1ccccn1	Active	–	–	–	–	–	–	–	–	–
O=C(O)[C@H](CCCn1c(-c2ccccc2)n[nH]c1=S)N(Cc1c[nH]cn1)Cc1c[nH]cn1	–	2 µg/mL	4 µg/mL	0.03 µg/mL	57%	0.06 µg/mL	32 µg/mL	64 µg/mL	1 µg/mL	-1.4 kcal/mol
